Shown are actives, neighbours in structure and some others; about 3.8% of the full set was active somewhere.
HSF1 inh = HSF1 inhibition. 300,000 compounds, 0.77% hits. activity change, negative = inhibition, % at 7.5 µM (by protocol). NIH3T3-HGL HSE-luciferase, MG132-induced, luminescence 8 h; hits give low values;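 active = more than half of replicate wells show activity change below -50%, luminescence cut by over half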;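 note: luciferase reports HSF-1 transcriptional activity via heat shock element; 0% = median of DMSO wells and -100% = zero luminescence signal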
HSF1 activator = increases HSF-1 driven luciferase reporter signal. 300,000 compounds, 1.7% hits. NIH3T3-HGL HSF-1 luciferase reporter, MG132, 8 h; 100% = twice DMSO control signal. activation, % at 9 µM;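 active = mean replicate activation of at least 50% with a set share of replicates each reaching 50%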;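 note: 0% = median of the neutral control wells and 100% = twice that signal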
Lipid droplet = hepatic lipid droplet formation modulation. AML12 mouse hepatocytes, oleate lipid droplets, BODIPY imaging. inhibition, % at 6.5 µM. 240,000 compounds, 0.4% hits. AID 1656;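 active = lipid droplet intensity inhibited by at least 50%, with more than 500 cells counted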
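material = mouse AML12 hepatocyte cell line, fixed after treatment | also added = 100 µM oleic acid challenge | doses = compound at 6.5 µM only | schedule = overnight exposure | technique = Image-based BODIPY and DAPI two-channel analysis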
HSP90 inh = inhibitors of HSP90 luciferase refolding in rabbit reticulocyte lysate. inhibition, % at 5.6 µM. 290,000 compounds, 0.91% hits. luciferase refolding luminescence, 3 h. AID 1789;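 active = inhibition above the screen-wide mean plus 3 SD, computed separately per campaign, cut at about 16% in these data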;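 note: 0% = DMSO wells and 100% = 60 µM geldanamycin wells; inhibitors lower the luminescence because luciferase stays unfolded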
NS3 helicase inh = blocks Hepatitis C virus NS3 helicase unwinding. NS3 helicase DNA unwinding, Cy5 molecular beacon fluorescence. 290,000 compounds, 0.56% hits. inhibition, % at 10.9 µM;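 active = inhibition above the mean of all tested compounds plus 3 SD, set per campaign, cut at about 35% in these data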;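 note: 0% = DMSO wells and 100% = thioflavine S control wells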
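System: HCV NS3 helicase fragment; control set: DMSO and thioflavine S; technique: Cy5 fluorescence at 0 and 60 min, beacon hairpin quenching; reagent: beacon DNA duplex substrate plus ATP; replicates: singlicate; schedule: 1 h reaction at 25 °C, ATP-initiated; medium: MOPS buffer pH 6.5 with MgCl2, DTT, Tween20, BSA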
NS3 helicase cf = confirmation of Hepatitis C virus NS3 helicase inhibitors; shares compounds with NS3 helicase inh; NS3 helicase DNA unwinding, Cy5 molecular beacon fluorescence; inhibition, % at 10.9 µM; 1,600 compounds, 31% hits; AID 1943;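 active = inhibition above the mean of all tested compounds plus 3 SD, cutoff set per campaign, cut at about 36% in these data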
DNA FID counter = counter-screen for HCV NS3 helicase inhibitors: DNA intercalator displacement. 1,600 compounds, 4% hits. AID 1945. shares compounds with NS3 helicase inh. DNA fluorescent intercalator displacement, fluorescence. inhibition, % at 7.9 µM; in the data active = inhibition above about 37%;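 note: 0% = vehicle and 100% = reference compound; higher means more displacement of ethidium bromide from the DNA hairpin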
FID counter DR = DNA intercalator displacement in dose response; 120 tested, under 10 active; fluorescent intercalator displacement from DNA, fluorescence; IC50, µM; shares compounds with NS3 helicase inh; call rule not given here
Starred values were filed as active, the others as inactive; u = inconclusive; x = no result shown.

SMILES	HSF1 inh	HSF1 activator	Lipid droplet	HSP90 inh	NS3 helicase inh	NS3 helicase cf	DNA FID counter	others
CCOC(=O)c1ccc2c(c1)C1C=CCC1C(C(=O)OCC)N2 (centres undefined)	3.5	1.7	-6.1	-2.8	50.7*	14.2	7.2
COC(=O)c1c(NC(=O)COC(=O)C2CCC2)sc(C)c1C	-0.4	-5.8	x	x	x	x	x
CCCCn1c(N)c(NCCC(C)C)c(=O)[nH]c1=O	x	x	-3.5	2.2	44.7*	-14.9	-13.3
COc1cccc(-c2ccc(NC(=O)C3CCCN(Cc4cnn(C(C)C)c4)C3)cc2)c1 (centres undefined)	4.2	18.1	-1.9	-1.9	-40.6	x	x
CC(CC(=O)O)CC(=O)Nc1cc(C(F)(F)F)cc(C(F)(F)F)c1 (centres undefined)	-4.3	4.1	0.9	12.5	45.1*	5.1	5.0
C/C(=C\C(=O)c1ccc(Cl)cc1)Nc1ccc(Br)cc1	7.7	24.0	x	-0.8	47.4*	-0.1	7.7
O=C(Nc1ccc(N2CCCC2)cc1)c1cccc(-c2cc3ccccc3oc2=O)c1	10.2	5.2	0.5	-0.3	-21.1	x	x
COc1ccccc1N1CCN(C(=S)Nc2ccccc2)CC1	-19.7	-23.0	6.9	4.5	2.0	x	x
Cn1nnnc1SCc1nc2scc(-c3ccc(Cl)cc3)c2c(=O)[nH]1	-6.2	5.0	-7.8	1.7	42.3*	-17.1	1.0
CC(=O)c1ccc(S(=O)(=O)N(C)CC(=O)NCC2CCCCC2)cc1	-5.4	5.2	-14.4	-1.8	0.3	x	x
CCOc1ccc(NC(=O)c2cc3cc4ccc(C)cc4nc3o2)cc1	2.0	-7.5	-7.6	-6.0	46.6*	-16.8	-1.3
Cc1cc(S(=O)(=O)N2CCCCC2)c(C)s1	-8.9	-0.9	-2.1	-1.2	67.1*	-10.1	-4.7
O=C(O)c1ccc(/C=N/NC(=O)c2cc(-c3ccc4c5c(cccc35)CC4)n[nH]2)cc1	3.4	23.9	0.9	-3.9	36.9*	65.3*	-2.1
CC1Sc2ccc(S(=O)(=O)CCC(=O)N3CCCCC3)cc2NC1=O (centres undefined)	-6.3	-14.9	-7.4	0.1	16.0	x	x
CCC(C)NC(=O)c1cc2cc3ccc(OC)cc3nc2o1 (centres undefined)	26.5	62.5*	4.1	1.8	38.1*	-9.8	-29.4
Cc1ccc(S(=O)(=O)NN2C(=O)/C(=C/c3ccc(C(=O)O)cc3)SC2=S)cc1	-3.5	22.5	8.0	-1.1	37.2*	-19.0	-6.8
CC(=O)N(C)C1=C(N2CCOCC2)C(=O)c2ccccc2C1=O	-4.2	14.6	x	3.8	0.8	x	x
CCOC(=O)C(CC)(CCC(=O)OC)c1csc(Nc2ccccc2O)n1 (centres undefined)	-0.9	1.1	-2.5	1.3	39.6*	3.6	-23.4
Cc1cccc(N2C(=O)C(O)=C(C(=O)c3cccs3)C2c2ccc(C(C)C)cc2)n1 (centres undefined)	22.2	u	0.8	4.2	55.4*	78.5*	-9.6	FID counter DR=>79.4
COc1ccccc1/C=C/C1=NC(=C\C=C/c2ccccc2)/C(=O)O1	132.7	170.9*	2.3	5.1	46.2*	61.3*	-27.0	FID counter DR=>79.4
COc1ccc(NC(=S)NNc2ccc(S(=O)(=O)Nc3ccccc3C(=O)O)cc2[N+](=O)[O-])cc1	-5.1	-1.7	6.6	20.2*	39.5*	83.5*	27.1
NC(=O)N/N=C/c1ccc(N2CCOCC2)s1	-14.1	-7.4	16.8	2.7	-6.7	x	x
C[C@@H](CC#N)CN1CC[C@H](C(C)(C)C)CCC1=O	-2.6	-8.9	28.8	1.1	17.6	x	x
COc1ccc(C(=O)Nc2ccccc2C(N)=O)cc1	8.3	19.5	0.6	-7.4	3.2	x	x
Clc1cccc(-c2sc(Nc3ccccc3)n[n+]2-c2ccccc2)c1Cl	9.3	10.7	x	3.0	69.4*	9.3	19.9
SMILES	HSF1 inh	HSF1 activator	Lipid droplet	HSP90 inh	NS3 helicase inh	NS3 helicase cf	DNA FID counter	others
Cc1ccc(C(=O)/C=C/c2c[nH]c3ccccc23)cc1	14.3	39.7	x	1.1	-6.9	x	x
CN(C)c1ccc(/C=N/NC2=NS(=O)(=O)c3ccccc32)cc1	-2.3	0.3	3.2	5.9	39.7*	-5.7	-13.6
C=CCn1c(COc2ccccc2)nnc1SCc1ccc(C#N)cc1	1.2	2.5	x	0.9	-2.0	x	x
O=[N+]([O-])c1ccc(C2CC(c3ccccc3)=Nc3ccccc3S2)cc1 (centres undefined)	24.3	40.4	2.5	1.7	-6.3	x	x
Cc1ccc(S(=O)(=O)NN2C(=O)/C(=C/c3cccn3C)SC2=S)cc1	x	x	-1.2	6.2	49.6*	59.9*	8.2
O=C(CNC1CCCCCC1)Nc1ccccc1N1CCCCC1	7.2	21.3	x	-3.3	-22.0	x	x
CCOc1ccccc1NC(=O)COc1ccc2ccc(=O)oc2c1	-3.0	18.6	1.6	0.2	6.0	x	x
Cn1ccnc1SCC(=O)Nc1ccc2c(c1)OC(F)(F)O2	12.0	14.2	8.6	-1.3	-2.5	x	x
COc1ccc(C(=O)CC(=O)C(=O)Nc2ccccc2OC)cc1	0.2	6.5	x	1.2	29.5	x	x
O=C1/C(=C/c2cccc(F)c2)SC(=S)N1NS(=O)(=O)c1ccccc1	8.5	12.6	23.4	2.9	36.8*	69.7*	-6.5
O=C(C1=C(O)C(=O)N(CCc2ccccc2)C1c1ccncc1)c1cc2ccccc2o1 (centres undefined)	-0.4	-14.2	-1.3	0.2	39.2*	13.1	-28.4
Cc1cc(N2C(=O)C(O)=C(C(=O)c3ccco3)C2c2cccc(Oc3ccccc3)c2)no1 (centres undefined)	10.9	16.7	6.3	-0.3	65.9*	115.5*	2.1	FID counter DR=>79.4
CSc1nnc(-c2ccccc2)c(-c2ccccc2)n1	-3.0	-11.3	-3.2	-0.2	11.2	x	x
O=C(O)c1ccc2c(c1)[C@@H]1C=CC[C@@H]1[C@H](c1ccccn1)N2	0.1	0.6	x	5.6	59.4*	60.0*	2.8
CCOc1ccc(NC(=O)CN2C(=O)NC(CCc3ccccc3)C2=O)cc1OCC (centres undefined)	-1.0	-1.0	x	x	x	x	x
CCOC(=O)CSc1nc2sc3c(c2c(=O)n1-c1ccccc1)CCN(C(C)C)C3	-1.6	-6.8	8.3	2.6	-74.9	x	x
CCNc1ccc(Br)cc(C(=O)/C=C/c2ccc3c(c2)OCO3)c1=O	6.9	-7.1	x	4.3	46.7*	40.7*	-4.6
Cc1ccc(NC(=O)c2cc3ccccc3o2)cc1S(=O)(=O)N(C)C	x	x	28.8	-3.6	-1.1	x	x
NC(=O)Cn1nnc(-c2ccc(CN3CCCCC3)cc2)n1	-0.6	-4.4	9.3	1.2	1.6	x	x
